1 compound from paper PMC8210293 (Experimental and Therapeutic Medicine, 2021) can be followed below.

Each structure is given as a SMILES string.

Common to all, as to assay type: in vitro ADME
One experiment deals with T1, recombinant human UGT1A9 (Homo sapiens, UniProt O60656).
T1 sequence (O60656 26-530): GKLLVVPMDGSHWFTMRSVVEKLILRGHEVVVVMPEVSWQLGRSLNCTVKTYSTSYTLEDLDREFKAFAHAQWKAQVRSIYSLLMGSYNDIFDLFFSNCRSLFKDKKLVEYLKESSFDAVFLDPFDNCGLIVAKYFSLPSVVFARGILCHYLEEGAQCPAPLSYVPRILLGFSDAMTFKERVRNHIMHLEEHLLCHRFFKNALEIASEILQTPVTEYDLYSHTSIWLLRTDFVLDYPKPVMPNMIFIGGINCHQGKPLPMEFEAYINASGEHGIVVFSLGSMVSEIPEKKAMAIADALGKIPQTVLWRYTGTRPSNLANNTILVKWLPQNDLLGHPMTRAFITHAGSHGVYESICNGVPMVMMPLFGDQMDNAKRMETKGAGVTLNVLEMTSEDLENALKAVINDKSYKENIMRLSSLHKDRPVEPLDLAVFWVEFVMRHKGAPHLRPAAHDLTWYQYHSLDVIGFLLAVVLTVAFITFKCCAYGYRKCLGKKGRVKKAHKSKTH
Put plainly: Inhibition of recombinant UGT1A9-catalyzed 4-MU glucuronidation. A digest of the protocol: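 UGT1A9 incubations used recombinant human enzyme from baculovirus-insect cells (0.05 mg/ml), 30 µM 4-MU, 5 mM UDPGA, 5 mM MgCl2, 50 mM Tris-HCl pH 7.4, DMSO <0.5%. Preincubated 5 min at 37 °C, UDPGA-started, run 30 min, stopped with cold methanol plus internal standard. 4-MU-G by LC-MS/MS MRM. Remaining activity vs blank at 50 µM. […] Ki and type from model fits and Lineweaver-Burk/Dixon plots.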

In a further experiment the target is T2, recombinant human UGT1A6 (Homo sapiens, UniProt P19224).
T2 sequence (P19224 27-532): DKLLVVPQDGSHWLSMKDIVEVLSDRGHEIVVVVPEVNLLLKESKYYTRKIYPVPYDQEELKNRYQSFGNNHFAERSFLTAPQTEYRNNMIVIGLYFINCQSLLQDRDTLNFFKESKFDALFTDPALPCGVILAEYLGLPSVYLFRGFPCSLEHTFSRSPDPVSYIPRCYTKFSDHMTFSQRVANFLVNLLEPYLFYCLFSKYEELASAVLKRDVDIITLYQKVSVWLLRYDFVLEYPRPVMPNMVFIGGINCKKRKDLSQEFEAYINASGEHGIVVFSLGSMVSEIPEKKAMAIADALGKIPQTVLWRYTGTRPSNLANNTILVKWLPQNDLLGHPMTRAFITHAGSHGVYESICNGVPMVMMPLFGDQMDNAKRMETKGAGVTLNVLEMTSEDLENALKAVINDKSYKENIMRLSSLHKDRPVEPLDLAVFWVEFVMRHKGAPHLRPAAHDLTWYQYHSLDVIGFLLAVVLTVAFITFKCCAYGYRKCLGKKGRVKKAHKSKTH
As to the kind of experiment: Inhibition of recombinant UGT1A6-catalyzed 4-MU glucuronidation. The note with it: Dixon and Lineweaver-Burk plots.

A further experiment deals with T3, recombinant human UGT1A1 (Homo sapiens, UniProt P22309).
T3 sequence (P22309 26-533): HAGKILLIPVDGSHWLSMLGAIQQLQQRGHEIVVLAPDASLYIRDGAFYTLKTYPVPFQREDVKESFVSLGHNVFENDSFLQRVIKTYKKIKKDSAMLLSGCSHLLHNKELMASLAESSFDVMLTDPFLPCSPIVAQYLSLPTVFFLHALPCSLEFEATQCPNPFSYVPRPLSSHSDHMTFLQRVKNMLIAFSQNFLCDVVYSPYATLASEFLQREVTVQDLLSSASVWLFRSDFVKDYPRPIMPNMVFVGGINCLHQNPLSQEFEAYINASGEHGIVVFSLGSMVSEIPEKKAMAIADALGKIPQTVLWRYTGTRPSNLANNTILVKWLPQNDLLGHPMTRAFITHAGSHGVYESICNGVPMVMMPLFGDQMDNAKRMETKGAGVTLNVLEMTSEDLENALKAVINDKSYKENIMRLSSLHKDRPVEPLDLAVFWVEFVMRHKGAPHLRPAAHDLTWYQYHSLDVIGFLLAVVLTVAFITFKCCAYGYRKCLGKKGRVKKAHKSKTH
As to the kind of experiment: Inhibition of recombinant UGT1A1-catalyzed 4-MU glucuronidation. A digest of the protocol:
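Recombinant human UGT1A1 from baculovirus-infected insect cells (0.125 mg/ml), 30 µM 4-MU, 5 mM UDPGA, 5 mM MgCl2, 50 mM Tris-HCl pH 7.4, DMSO <0.5%. Preincubated 5 min at 37 °C, started with UDPGA, run 120 min, stopped with cold methanol plus internal standard. 4-MU-G measured by LC-MS/MS MRM. Remaining activity vs blank at 50 µM. […] Ki by model fitting. Type from Lineweaver-Burk/Dixon plots.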

The target in a further experiment is T4, recombinant human UGT1A3 (Homo sapiens, UniProt P35503).
T4 sequence (P35503 29-534): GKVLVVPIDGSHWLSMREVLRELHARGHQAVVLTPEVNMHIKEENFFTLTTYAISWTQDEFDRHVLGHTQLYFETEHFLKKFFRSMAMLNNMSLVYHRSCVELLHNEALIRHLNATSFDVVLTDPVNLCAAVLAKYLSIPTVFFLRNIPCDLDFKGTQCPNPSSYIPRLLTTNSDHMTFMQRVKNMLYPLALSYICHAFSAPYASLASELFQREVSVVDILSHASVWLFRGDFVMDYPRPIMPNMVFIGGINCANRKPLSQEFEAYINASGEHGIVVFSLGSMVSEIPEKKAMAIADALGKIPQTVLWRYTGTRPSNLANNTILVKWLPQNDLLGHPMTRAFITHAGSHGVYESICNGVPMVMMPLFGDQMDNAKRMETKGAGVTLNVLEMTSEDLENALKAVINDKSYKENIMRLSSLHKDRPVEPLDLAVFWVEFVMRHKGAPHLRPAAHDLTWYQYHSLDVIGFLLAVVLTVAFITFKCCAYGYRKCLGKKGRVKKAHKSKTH
Put plainly: Inhibition of recombinant UGT1A3-catalyzed 4-MU glucuronidation. The following applies: for Ki: UGT1A3. A digest of the protocol:
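Insect-cell-expressed recombinant human UGT1A3 (0.05 mg/ml), 1,200 µM 4-MU, 5 mM UDPGA, 5 mM MgCl2, 50 mM Tris-HCl pH 7.4, DMSO <0.5%. Preincubated 5 min at 37 °C, UDPGA-initiated, run 120 min, quenched with cold methanol plus internal standard. 4-MU-G by LC-MS/MS MRM. Remaining activity vs blank at 50 µM. […] Ki from inhibition-model fits and Lineweaver-Burk/Dixon plots.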

`O=c1c(O)c(-c2ccc(O)c(O)c2)oc2cc(O)cc(O)c12` [Quercetin, 3,3',4',5,7-pentahydroxyflavone]: the concentration for half-maximal inhibition (IC50) – broadly, the concentration at which inhibition is half-maximal – on recombinant human UGT1A9 is 2.81 µM; at recombinant human UGT1A1, 7.47 µM; on recombinant human UGT1A3 it was 10.6 µM. Besides, the Ki (usually the dissociation constant of the complex between target and ligand, obtained from inhibition or displacement) on recombinant human UGT1A9 is 0.51 µM; at recombinant human UGT1A1 (Inhibitory potential class based on Ki, UGT1A1), 1 to 10 µM; at recombinant human UGT1A3 (Inhibitory potential class based on Ki), 1 to 10 µM; at recombinant human UGT1A3 (Ki, second plot of Lineweaver-Burk slopes), 1.6 µM. For the same compound, the Inhibition type result is “competitive inhibition” on recombinant human UGT1A9 (UGT1A9, Dixon and Lineweaver-Burk plots); “non-competitive inhibition” on recombinant human UGT1A6; “non-competitive inhibition” at recombinant human UGT1A1 (UGT1A1, Dixon and Lineweaver-Burk plots).
